Measured values reported in ChEMBL document CHEMBL5653609, “Ack1-mediated androgen receptor phosphorylation modulates radiation resistance in castration-resistant prostate cancer” (J Biol Chem, 2012).
Calls of active or inactive are those of the source. The rule behind the calls is not given here.

Assays:
[1] = molecular target: Tyrosine-protein kinase BTK (Homo sapiens, UniProt Q06187); assay: Inhibition of BTK (unknown origin) in the presence of [33P]ATP by kinase hotspot assay
LNCaP [2] = assay: Antitumor activity against irradiated human LNCaP-caAck expressing cells xenografted mouse assessed as reduction in ATM expression level at 4 mg/kg on 7th day by immunohistochemical staining; format: functional, organism-based
In short: (§1)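 Irradiated (1.5 Gy) LNCaP-caAck xenografts in castrated nude mice dosed 4 mg/kg from day 7 (DMSO control) were excised, fixed, paraffin-embedded and sectioned. Sections stained with H&E, or for ATM by IHC: citrate pH 6.0 retrieval at 95 °C 30 min, rabbit monoclonal ATM antibody 1:300 overnight 4 °C, biotin secondary/streptavidin-peroxidase, DAB, hematoxylin counterstain.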

LNCaP [3] = assay: Induction of cell cycle arrest in human LNCaP cells with IR-induced DNA damage assessed as reduction in proportion of cells at G2 phase at 5 uM incubated for 24 hrs in the presence of 5 Gy by PI-staining-based flow cytometry analysis; format: functional; design: scale not given: the % may be the effect or the level left
In short: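 LNCaP cells left untreated, given 5 Gy x-ray, inhibitor (5 μm, 24 h), or both; harvested 16 h after irradiation. Nuclei processed with trypsin, trypsin inhibitor/RNase A, then propidium iodide; DNA content of 20,000 cells by flow cytometry, cell cycle modelled. Three independent experiments.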

[4] = molecular target: Insulin-like growth factor 1 receptor (Homo sapiens, UniProt P08069); assay: Inhibition of IGF1R (unknown origin) in the presence of [33P]ATP by kinase hotspot assay
[5] = molecular target: Receptor tyrosine-protein kinase erbB-2 (Homo sapiens, UniProt P04626); assay: Inhibition of HER2 (unknown origin) in the presence of [33P]ATP by kinase hotspot assay
[6] = molecular target: Mitogen-activated protein kinase 3 (Homo sapiens, UniProt P27361); assay: Inhibition of ERK1 (unknown origin) in the presence of [33P]ATP by kinase hotspot assay
[7] = molecular target: Tyrosine-protein kinase JAK2 (Homo sapiens, UniProt O60674); assay: Inhibition of JAK2 (unknown origin) in the presence of [33P]ATP by kinase hotspot assay
[8] = molecular target: Tyrosine-protein kinase Lck (Homo sapiens, UniProt P06239); assay: Inhibition of LCK (unknown origin) in the presence of [33P]ATP by kinase hotspot assay
[9] = molecular target: RAF proto-oncogene serine/threonine-protein kinase (Homo sapiens, UniProt P04049); assay: Inhibition of RAF1 (unknown origin) in the presence of [33P]ATP by kinase hotspot assay
LNCaP [10] = assay: Antitumor activity against irradiated human LNCaP-caAck expressing cells xenografted mouse assessed as necrosis at 4 mg/kg on 7th day by Hematoxylin and eosin staining; format: functional, organism-based; in short: as §1
[11] = molecular target: Tyrosine-protein kinase ABL1 (Homo sapiens, UniProt P00519); assay: Inhibition of ABL1 (unknown origin) in the presence of [33P]ATP by kinase hotspot assay
[12] = molecular target: Serine/threonine-protein kinase Sgk1 (Homo sapiens, UniProt O00141); assay: Inhibition of SGK1 (unknown origin) in the presence of [33P]ATP by kinase hotspot assay
[13] = molecular target: Tyrosine-protein kinase receptor TYRO3 (Homo sapiens, UniProt Q06418); assay: Inhibition of TYRO3 (unknown origin) in the presence of [33P]ATP by kinase hotspot assay
[14] = molecular target: RAC-alpha serine/threonine-protein kinase (Homo sapiens, UniProt P31749); assay: Inhibition of AKT1 (unknown origin) in the presence of [33P]ATP by kinase hotspot assay
Wee1-like protein kinase = Wee1-like protein kinase (Homo sapiens, UniProt P30291); assay: Inhibition of WEE1 (unknown origin) in the presence of [33P]ATP by kinase hotspot assay
[15] = Toxicity in mouse assessed as change in body weight; conditions: in vivo
In short: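 Body weight of castrated nude mice bearing LNCaP-caAck xenografts tracked during dosing at 4 mg/kg per injection (day 7, then days 11–27 every 4 days) versus DMSO-injected controls; morbidity also noted.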

[16] = molecular target: Platelet-derived growth factor receptor alpha (Homo sapiens, UniProt P16234); assay: Inhibition of PDGFRalpha (unknown origin) in the presence of [33P]ATP by kinase hotspot assay
[17] = molecular target: Inhibitor of nuclear factor kappa-B kinase subunit alpha (Homo sapiens, UniProt O15111); assay: Inhibition of IKKalpha (unknown origin) in the presence of [33P]ATP by kinase hotspot assay
[18] = molecular target: Phosphatidylinositol 4,5-bisphosphate 3-kinase catalytic subunit beta isoform (Homo sapiens, UniProt P42338); assay: Inhibition of PI3Kbeta (unknown origin) in the presence of [33P]ATP by kinase hotspot assay
[19] = molecular target: DNA-dependent protein kinase catalytic subunit (Homo sapiens, UniProt P78527); assay: Inhibition of DNA-PK (unknown origin) in the presence of [33P]ATP by kinase hotspot assay
LNCaP [20] = assay: Antitumor activity against irradiated human LNCaP-caAck FLAG-tagged KD ATM expressing cells xenografted mouse assessed as inhibition of tumor growth at 4 mg/kg on day 12; format: functional, organism-based
In short: (§2)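 Castrated male nude mice received LNCaP-caAck cells transfected with FLAG-tagged kinase-dead or wild-type ATM constructs (CMV promoter), irradiated 1.5 Gy before injection. Inhibitor 4 mg/kg per injection starting day 12 after cell injection, then on days 15, 19, 23 and 27; n = 5 mice per group; tumor growth followed.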

LNCaP [21] = assay: Antitumor activity against irradiated human LNCaP-caAck expressing cells xenografted mouse assessed as reduction in tumor growth at 4 mg/kg on 7th day; format: functional, organism-based
In short: (§3)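 LNCaP-caAck cells (2 × 10⁶), unirradiated or irradiated 1.5 Gy, in PBS/Matrigel 1:1, injected subcutaneously into flanks of castrated male nude mice. Inhibitor 4 mg/kg per injection on day 7 post-implantation, then days 11, 15, 19, 23, 27; DMSO control; n = 8 per group. Caliper tumor volumes twice weekly; two independent experiments.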

[22] = molecular target: Serine/threonine-protein kinase pim-1 (Homo sapiens, UniProt P11309); assay: Inhibition of PIM1 (unknown origin) in the presence of [33P]ATP by kinase hotspot assay
[23] = molecular target: Tyrosine-protein kinase receptor UFO (Homo sapiens, UniProt P30530); assay: Inhibition of AXL (unknown origin) in the presence of [33P]ATP by kinase hotspot assay
LNCaP [24] = assay: Antitumor activity against irradiated human LNCaP-caAck FLAG-tagged wild-type ATM expressing cells xenografted mouse assessed as inhibition of tumor growth at 4 mg/kg on day 12; format: functional, organism-based; in short: as §2
[25] = molecular target: Glycogen synthase kinase-3 alpha (Homo sapiens, UniProt P49840); assay: Inhibition of GSK3alpha (unknown origin) in the presence of [33P]ATP by kinase hotspot assay
LNCaP [26] = assay: Induction of cell cycle arrest in human LNCaP cells with IR-induced DNA damage assessed as reduction in number of cells at G2 phase at 10 uM incubated for 24 hrs in the presence of 5 Gy by PI-staining-based flow cytometry analysis; format: functional
In short: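 LNCaP cells given 5 Gy x-ray alone or with agent (10 μm, 24 h). Propidium iodide staining and flow cytometric DNA content analysis of cell cycle phases; performed in triplicate.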

[27] = molecular target: Tyrosine-protein kinase Lyn (Homo sapiens, UniProt P07948)
[28] = molecular target: Serine/threonine-protein kinase mTOR (Homo sapiens, UniProt P42345); assay: Inhibition of mTOR (unknown origin) in the presence of [33P]ATP by kinase hotspot assay
LNCaP [29] = assay: Induction of cell cycle arrest in human LNCaP cells with IR-induced DNA damage assessed as high number of cells with DSBs at 5 uM after 5 hrs in the presence of 15 Gy by flow cytometry analysis; format: functional, cell-based
[30] = molecular target: Serine/threonine-protein kinase Chk1 (Homo sapiens, UniProt O14757); assay: Inhibition of CHK1 (unknown origin) in the presence of [33P]ATP by kinase hotspot assay
[31] = molecular target: Mitogen-activated protein kinase kinase kinase 8 (Homo sapiens, UniProt P41279); assay: Inhibition of MAP3K8 (unknown origin) in the presence of [33P]ATP by kinase hotspot assay
Activated CDC42 kinase 1 = Activated CDC42 kinase 1 (Homo sapiens, UniProt Q07912); assay: Inhibition of Ack1 (unknown origin) in the presence of [33P]ATP by kinase hotspot assay
[32] = molecular target: RAC-gamma serine/threonine-protein kinase (Homo sapiens, UniProt Q9Y243); assay: Inhibition of AKT3 (unknown origin) in the presence of [33P]ATP by kinase hotspot assay
LNCaP [33] = assay: Antitumor activity against unirradiated human LNCaP-caAck expressing cells xenografted mouse assessed as reduction in tumor growth at 4 mg/kg on 7th day; format: functional; design: scale not given: the % may be the effect or the level left; in short: as §3
Insulin receptor = Insulin receptor (Homo sapiens, UniProt P06213); assay: Inhibition of IR (unknown origin) in the presence of [33P]ATP by kinase hotspot assay
[34] = molecular target: Phosphatidylinositol 4,5-bisphosphate 3-kinase catalytic subunit alpha isoform (Homo sapiens, UniProt P42336); assay: Inhibition of PI3Kalpha (unknown origin) in the presence of [33P]ATP by kinase hotspot assay
[35] = molecular target: Vascular endothelial growth factor receptor 2 (Homo sapiens, UniProt P35968); assay: Inhibition of VEGFR2 (unknown origin) in the presence of [33P]ATP by kinase hotspot assay

Chain of DNA-dependent protein kinase catalytic subunit (P78527 whole entry): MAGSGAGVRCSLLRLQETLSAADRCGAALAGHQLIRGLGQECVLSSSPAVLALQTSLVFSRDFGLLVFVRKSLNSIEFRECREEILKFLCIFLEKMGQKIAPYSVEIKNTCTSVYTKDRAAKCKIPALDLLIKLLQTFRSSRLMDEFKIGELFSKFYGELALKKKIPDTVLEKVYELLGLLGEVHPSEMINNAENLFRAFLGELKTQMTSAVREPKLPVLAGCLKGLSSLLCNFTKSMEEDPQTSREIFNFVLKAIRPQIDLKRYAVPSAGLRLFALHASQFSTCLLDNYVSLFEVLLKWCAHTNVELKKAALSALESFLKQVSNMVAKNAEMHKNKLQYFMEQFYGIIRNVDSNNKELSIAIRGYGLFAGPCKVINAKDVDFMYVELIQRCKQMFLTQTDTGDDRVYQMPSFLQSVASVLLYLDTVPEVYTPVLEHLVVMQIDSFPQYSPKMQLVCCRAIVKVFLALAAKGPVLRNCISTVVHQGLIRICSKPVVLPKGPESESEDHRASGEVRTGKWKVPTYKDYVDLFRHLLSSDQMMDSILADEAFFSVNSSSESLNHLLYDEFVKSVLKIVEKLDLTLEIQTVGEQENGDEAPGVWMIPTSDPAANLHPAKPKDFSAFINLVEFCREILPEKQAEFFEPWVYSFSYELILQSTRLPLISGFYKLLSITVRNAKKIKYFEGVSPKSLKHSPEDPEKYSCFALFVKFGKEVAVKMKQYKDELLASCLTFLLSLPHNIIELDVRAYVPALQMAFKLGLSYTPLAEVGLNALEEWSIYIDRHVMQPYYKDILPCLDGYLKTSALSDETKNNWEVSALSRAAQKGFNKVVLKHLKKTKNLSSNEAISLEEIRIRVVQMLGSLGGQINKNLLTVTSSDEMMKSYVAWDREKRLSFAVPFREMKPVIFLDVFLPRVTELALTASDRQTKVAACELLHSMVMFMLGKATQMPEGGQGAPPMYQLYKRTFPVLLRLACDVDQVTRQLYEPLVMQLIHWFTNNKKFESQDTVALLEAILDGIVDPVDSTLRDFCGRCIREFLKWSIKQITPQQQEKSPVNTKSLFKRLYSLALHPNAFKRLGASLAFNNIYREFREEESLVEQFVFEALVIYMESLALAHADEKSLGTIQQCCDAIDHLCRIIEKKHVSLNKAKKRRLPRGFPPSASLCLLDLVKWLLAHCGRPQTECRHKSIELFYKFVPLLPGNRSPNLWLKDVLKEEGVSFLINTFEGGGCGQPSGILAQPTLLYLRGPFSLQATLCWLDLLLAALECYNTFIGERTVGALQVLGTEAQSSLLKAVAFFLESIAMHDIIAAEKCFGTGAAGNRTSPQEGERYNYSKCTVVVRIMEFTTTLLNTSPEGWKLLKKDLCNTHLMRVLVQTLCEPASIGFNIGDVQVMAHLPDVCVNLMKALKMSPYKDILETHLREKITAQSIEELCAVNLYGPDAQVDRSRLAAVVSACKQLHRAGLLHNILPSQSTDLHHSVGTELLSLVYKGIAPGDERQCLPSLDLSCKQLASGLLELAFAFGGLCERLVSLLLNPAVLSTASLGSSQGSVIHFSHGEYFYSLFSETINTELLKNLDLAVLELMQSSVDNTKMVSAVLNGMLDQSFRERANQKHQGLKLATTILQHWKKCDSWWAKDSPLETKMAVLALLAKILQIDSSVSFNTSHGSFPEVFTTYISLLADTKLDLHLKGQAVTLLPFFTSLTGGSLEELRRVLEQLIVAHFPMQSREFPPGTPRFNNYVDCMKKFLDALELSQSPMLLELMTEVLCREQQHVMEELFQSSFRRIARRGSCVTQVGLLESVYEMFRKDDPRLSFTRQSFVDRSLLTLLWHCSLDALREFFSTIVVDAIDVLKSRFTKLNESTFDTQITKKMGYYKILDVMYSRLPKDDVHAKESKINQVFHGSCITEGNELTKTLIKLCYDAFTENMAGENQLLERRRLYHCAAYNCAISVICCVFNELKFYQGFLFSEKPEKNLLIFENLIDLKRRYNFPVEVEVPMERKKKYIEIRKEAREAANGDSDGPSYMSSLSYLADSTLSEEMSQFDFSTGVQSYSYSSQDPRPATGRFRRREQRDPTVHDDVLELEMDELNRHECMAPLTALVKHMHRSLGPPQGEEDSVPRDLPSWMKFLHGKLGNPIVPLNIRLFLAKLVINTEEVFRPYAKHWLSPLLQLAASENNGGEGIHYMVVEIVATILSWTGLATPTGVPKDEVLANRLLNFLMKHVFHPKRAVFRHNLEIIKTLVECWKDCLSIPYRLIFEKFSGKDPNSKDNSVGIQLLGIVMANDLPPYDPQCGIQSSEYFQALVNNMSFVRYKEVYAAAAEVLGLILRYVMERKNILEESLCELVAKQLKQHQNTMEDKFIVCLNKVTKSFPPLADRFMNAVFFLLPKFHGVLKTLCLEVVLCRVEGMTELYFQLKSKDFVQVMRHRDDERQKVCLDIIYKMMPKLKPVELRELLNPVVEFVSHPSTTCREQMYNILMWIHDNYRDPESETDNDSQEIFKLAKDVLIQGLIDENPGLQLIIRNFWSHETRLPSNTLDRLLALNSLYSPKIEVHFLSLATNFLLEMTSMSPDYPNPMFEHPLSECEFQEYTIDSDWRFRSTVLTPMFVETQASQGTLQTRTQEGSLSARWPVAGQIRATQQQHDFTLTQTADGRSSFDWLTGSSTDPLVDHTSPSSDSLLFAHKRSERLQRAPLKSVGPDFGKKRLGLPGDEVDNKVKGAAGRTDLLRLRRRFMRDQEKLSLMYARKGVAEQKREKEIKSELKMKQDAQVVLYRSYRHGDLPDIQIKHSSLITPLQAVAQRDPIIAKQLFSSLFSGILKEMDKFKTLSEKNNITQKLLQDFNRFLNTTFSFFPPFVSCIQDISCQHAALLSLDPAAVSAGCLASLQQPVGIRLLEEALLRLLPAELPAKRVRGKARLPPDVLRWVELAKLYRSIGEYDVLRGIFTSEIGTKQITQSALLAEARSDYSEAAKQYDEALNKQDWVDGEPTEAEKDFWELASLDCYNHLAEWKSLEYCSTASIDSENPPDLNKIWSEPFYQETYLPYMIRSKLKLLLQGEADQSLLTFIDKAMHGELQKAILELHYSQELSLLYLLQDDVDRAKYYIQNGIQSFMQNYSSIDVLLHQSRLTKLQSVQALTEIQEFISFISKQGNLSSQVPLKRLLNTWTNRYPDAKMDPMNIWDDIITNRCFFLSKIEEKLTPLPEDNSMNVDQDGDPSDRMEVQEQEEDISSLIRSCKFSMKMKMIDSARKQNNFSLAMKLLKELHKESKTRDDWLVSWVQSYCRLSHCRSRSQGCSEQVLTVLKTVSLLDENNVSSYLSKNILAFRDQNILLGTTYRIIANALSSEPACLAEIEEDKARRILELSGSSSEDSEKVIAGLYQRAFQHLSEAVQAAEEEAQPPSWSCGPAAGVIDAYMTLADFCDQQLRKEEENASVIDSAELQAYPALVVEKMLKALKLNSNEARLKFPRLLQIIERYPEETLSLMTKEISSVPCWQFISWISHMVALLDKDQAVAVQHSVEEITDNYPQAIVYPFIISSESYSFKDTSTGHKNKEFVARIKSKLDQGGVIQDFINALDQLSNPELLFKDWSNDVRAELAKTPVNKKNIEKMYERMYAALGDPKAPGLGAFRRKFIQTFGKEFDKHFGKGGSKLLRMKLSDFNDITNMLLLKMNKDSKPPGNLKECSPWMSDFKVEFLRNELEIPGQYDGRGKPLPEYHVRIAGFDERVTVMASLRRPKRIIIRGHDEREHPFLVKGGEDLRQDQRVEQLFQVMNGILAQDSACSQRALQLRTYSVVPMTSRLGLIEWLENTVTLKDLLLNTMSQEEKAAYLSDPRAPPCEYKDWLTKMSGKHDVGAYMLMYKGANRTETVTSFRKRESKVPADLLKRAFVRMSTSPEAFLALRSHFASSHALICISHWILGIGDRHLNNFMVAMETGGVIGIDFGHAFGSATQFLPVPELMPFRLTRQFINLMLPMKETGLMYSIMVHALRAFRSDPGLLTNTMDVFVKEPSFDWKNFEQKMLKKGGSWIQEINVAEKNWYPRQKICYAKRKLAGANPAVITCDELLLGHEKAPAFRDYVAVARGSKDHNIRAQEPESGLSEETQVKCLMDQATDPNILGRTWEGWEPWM
Chain of Mitogen-activated protein kinase kinase kinase 8 (P41279 whole entry): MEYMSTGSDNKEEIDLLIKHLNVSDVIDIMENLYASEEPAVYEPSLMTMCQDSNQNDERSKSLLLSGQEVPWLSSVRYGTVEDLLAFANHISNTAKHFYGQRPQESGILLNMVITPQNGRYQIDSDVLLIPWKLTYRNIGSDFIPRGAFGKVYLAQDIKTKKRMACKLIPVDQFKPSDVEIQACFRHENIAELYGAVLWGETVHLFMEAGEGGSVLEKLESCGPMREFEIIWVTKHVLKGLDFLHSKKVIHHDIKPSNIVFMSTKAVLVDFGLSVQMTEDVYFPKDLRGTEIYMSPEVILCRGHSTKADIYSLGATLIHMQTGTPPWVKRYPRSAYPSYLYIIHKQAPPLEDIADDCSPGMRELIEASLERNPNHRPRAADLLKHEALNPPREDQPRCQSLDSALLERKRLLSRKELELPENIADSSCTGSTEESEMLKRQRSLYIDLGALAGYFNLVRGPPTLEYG
Chain of Serine/threonine-protein kinase Sgk1 (O00141 whole entry): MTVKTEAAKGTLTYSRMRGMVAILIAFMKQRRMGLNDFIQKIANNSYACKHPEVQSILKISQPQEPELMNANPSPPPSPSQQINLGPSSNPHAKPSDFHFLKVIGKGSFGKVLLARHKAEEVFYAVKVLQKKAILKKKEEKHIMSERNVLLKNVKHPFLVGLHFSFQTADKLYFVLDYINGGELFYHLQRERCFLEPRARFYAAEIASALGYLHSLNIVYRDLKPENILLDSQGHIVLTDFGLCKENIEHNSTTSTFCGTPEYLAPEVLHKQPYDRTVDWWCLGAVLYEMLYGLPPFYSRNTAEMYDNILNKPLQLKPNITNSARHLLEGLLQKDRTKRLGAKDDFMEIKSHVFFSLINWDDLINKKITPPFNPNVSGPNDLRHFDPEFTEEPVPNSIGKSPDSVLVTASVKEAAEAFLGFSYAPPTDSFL

Question: With c1ccc(-c2oc3ncnc(NC[C@@H]4CCCO4)c3c2-c2ccccc2)cc1 as the compound, how does the IC50 [1] read?
Answer: 872 nM

Question: And the Activity (LNCaP [2])?
Answer: Active

Question: And the Activity (LNCaP [3])?
Answer: 38%

Question: And the IC50 [4]?
Answer: Not Active

Question: And the IC50 [5]?
Answer: Not Active

Question: What about the IC50 [6] of the same compound?
Answer: Not Active

Question: And the IC50 [7]?
Answer: Not Active

Question: And the IC50 [8]?
Answer: 432 nM

Question: What about the IC50 [9] of the same compound?
Answer: Not Active

Question: What about the Activity (LNCaP [10]) of the same compound?
Answer: Active

Question: And the IC50 [11]?
Answer: 706 nM

Question: What about the IC50 [12] of the same compound?
Answer: Not Active

Question: And the IC50 [13]?
Answer: Not Active

Question: And the IC50 [14]?
Answer: Not Active

Question: And the IC50 (Wee1-like protein kinase)?
Answer: Not Active

Question: And the Activity [15]?
Answer: Non-Toxic

Question: And the IC50 [16]?
Answer: Not Active

Question: And the IC50 [17]?
Answer: Not Active

Question: What about the IC50 [18] of the same compound?
Answer: Not Active

Question: And the IC50 [19]?
Answer: Not Active

Question: And the inhibition (LNCaP [20])?
Answer: Active

Question: And the Activity (LNCaP [21])?
Answer: Active

Question: What about the IC50 [22] of the same compound?
Answer: Not Active

Question: What about the IC50 [23] of the same compound?
Answer: Not Active

Question: And the inhibition (LNCaP [24])?
Answer: inactive

Question: What about the IC50 [25] of the same compound?
Answer: Not Active

Question: What about the Activity (LNCaP [26]) of the same compound?
Answer: Active

Question: What about the IC50 [27] of the same compound?
Answer: 347 nM

Question: What about the IC50 [28] of the same compound?
Answer: Not Active

Question: And the Activity (LNCaP [29])?
Answer: Active

Question: And the IC50 [30]?
Answer: Not Active

Question: And the IC50 [31]?
Answer: Not Active

Question: What about the IC50 (Activated CDC42 kinase 1) of the same compound?
Answer: 21.6 nM

Question: What about the IC50 [32] of the same compound?
Answer: Not Active

Question: What about the Activity (LNCaP [33]) of the same compound?
Answer: ~50%

Question: And the IC50 (Insulin receptor)?
Answer: Not Active

Question: What about the IC50 [34] of the same compound?
Answer: Not Active

Question: And the IC50 [35]?
Answer: Not Active

Question: With CN[C@@H]1C[C@H]2O[C@@](C)([C@@H]1OC)n1c3ccccc3c3c4c(c5c6ccccc6n2c5c31)C(=O)NC4 [STAUROSPORINE] as the compound, how does the IC50 [9] read?
Answer: Not Active

Question: And the IC50 [19]?
Answer: Not Active

Question: And the IC50 [28]?
Answer: Not Active

Question: What about the IC50 ([31]; read-out: IC50) of the same compound?
Answer: > 20000 nM

Question: With O=c1cc(-c2cccc3c2Sc2ccccc2S3)oc(N2CCOCC2)c1 as the compound, how does the Activity (LNCaP [26]) read?
Answer: Active

Question: Which Activity [15] does the source give for C[S+](C)[O-] [DIMETHYL SULFOXIDE] here?
Answer: Non-Toxic
